Assay outcomes: PubChem, several laboratories
The list is not random: actives were taken first. Their share in the collection is about 3.5%.
FXIa inh: inhibitors of human coagulation factor XIa; purified FXIa, Boc-Glu-Ala-Arg-AMC fluorogenic substrate; inhibition, % at 5 µM; hit rate 0.14% among 220,000; AID 798;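 active = inhibition of at least 40%; inactive = inhibition below 40%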;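 also: fluorescence of freed AMC excited at 355 nm; 0% = enzyme without compound and 100% = no enzyme blank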
AHR activator: activators of human aryl hydrocarbon receptor. P35869. AHR-responsive luciferase reporter cells, luminescence. activation, % at 5 µM. hit rate 2.5% among 320,000; in the data active = activation above about 47%;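 also: 0% = vehicle wells and 100% = reference agonist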
Thrombin inh: blocks human thrombin protease activity; AID 1046; alpha-thrombin, Boc-VPR-AMC fluorogenic substrate cleavage; hit rate 0.26% among 220,000; inhibition, % at 5 µM; P00734;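 active = inhibition at or above 40%; inactive = inhibition below 40%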;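 also: 0% = enzyme with no compound and 100% = wells without enzyme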
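Material: human alpha-thrombin enzyme / Medium: pH 7.5 Tris (50 mM) with NaCl 150 mM, Tween 20 0.05% / Compound: single-point dosing at 5 µM, 0.2% DMSO / Incubation: enzyme reaction carried out at room temperature / Detection: AMC fluorescence, 355/460 nm / Read-out basis: percent inhibition scaled between no-compound controls and no-enzyme blanks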
STAT3 activator: activators of IL-6 induced STAT3 signaling | AID 871 | hit rate 0.91% among 190,000 | activation (% of control), % at 5.6 µM | U3A cells, IL-6 STAT3-luciferase reporter, luminescence; 100% = signal with IL-6 EC80 alone;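 active = activation above the screen-wide mean of compound activation plus 3 SD, cut at about 130% in these data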;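 also: 0% = background luminescence of wells with medium and substrate only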
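Material: STAT3-luciferase reporter U3A cells; Probe or stimulus: IL-6 (33 ng/mL); Incubation: compound pre-incubation 1 h before IL-6, then 6 h stimulation at 37 °C; Technique: luminescence from STAT3-driven luciferase reporter; Evaluation: % activation versus median of IL-6-stimulated wells; Controls: IL-6-only high control.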
FXIIa inh 1536: inhibitors of human coagulation factor XIIa. inhibition, % at 5 µM. P00748. purified FXIIa, Boc-QGR-AMC fluorogenic substrate, 2 h. hit rate 0.3% among 220,000; in the data active = inhibition above about 40%;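 also: 0% = enzyme with no compound and 100% = blank without enzyme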
hK5 inh: inhibitors of human kallikrein 5; AID 873; recombinant hK5, fluorogenic AMC substrate cleavage; Q9Y337; inhibition, % at 5 µM; hit rate 0.59% among 210,000;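 active = inhibition of 40% or more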;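 also: 0% = enzyme controls without compound and 100% = no-enzyme blanks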
Target sequence (Q9Y337 67-293 limits assumed): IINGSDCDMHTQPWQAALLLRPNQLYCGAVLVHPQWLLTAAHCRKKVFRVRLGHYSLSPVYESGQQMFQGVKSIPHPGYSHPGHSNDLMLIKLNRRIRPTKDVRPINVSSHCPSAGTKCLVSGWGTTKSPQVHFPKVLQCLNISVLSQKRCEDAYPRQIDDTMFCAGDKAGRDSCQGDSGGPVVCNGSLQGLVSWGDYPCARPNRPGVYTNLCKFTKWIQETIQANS
An asterisk follows results filed as active; / = no result shown.

SMILES	FXIa inh	AHR activator	Thrombin inh	STAT3 activator	FXIIa inh 1536	hK5 inh
CCCCn1c(=O)[nH]c(=O)c2c1nc(Cn1ncc(Cl)c(Cl)c1=O)n2CCC	/	0	/	/	/	/
Cn1cccc1C(=O)Nc1nc(-c2ccccn2)cs1	47*	42	10	91	-9	-6
Cc1cc(C)c2c(-n3cccc3)c(NC(=O)OC(C)C)sc2n1	-6	66*	-6	114	7	-4
COc1ccccc1/C=C/C(=O)NCCc1ccccn1	/	63*	/	/	/	/
CCn1cc(C(=O)O)c(=O)c2cc(S(=O)(=O)N3CCCCCC3)ccc21	/	0	/	/	/	/
Cc1cc(C)cc(OCC(=O)O/N=C(\N)c2cccnc2)c1	0	/	0	/	4	2
CS(=O)(=O)N1CCC(Oc2ccccc2C(=O)NCCCc2cccnc2)CC1	11	6	13	100	15	17
O=C(Oc1ccc2c(=O)c(Cl)coc2c1)c1cccnc1	66*	1	23	107	30	-10
Cn1cc(S(=O)(=O)CC(=O)N2CCc3ccccc32)c2ccccc21	-7	7	2	109	6	-3
O=C(O)CN(C1CCCCC1)S(=O)(=O)c1ccc(F)cc1	6	-1	-3	105	12	0
CC(=O)c1sc(N/N=C\c2c(O)ccc3ccccc23)nc1C	/	65*	/	/	/	/
CCOc1ccc(S(=O)(=O)N(C)CC(=O)N2CCN(CC)CC2)cc1	/	-1	/	/	/	/
O=C(Nc1cccc(Cl)c1)c1cnn2cccnc12	19	21	24	123	20	24
O=C(Oc1cc2oc(=O)c3c(c2cc1Cl)CCCC3)c1cccs1	1	16	-4	98	3	-26
CCOCC(=O)Nc1ccc(S(=O)(=O)Nc2ncccn2)cc1	25	3	1	97	53*	1
COc1cccc(NC(=O)Cn2c(=O)oc3ccccc32)c1	-14	-3	-5	92	-9	-13
COc1ccc(CCNC(=O)C(=O)NCC2CCCO2)cc1OC (stereo unspecified)	3	3	29	108	15	51*
COc1ccc(Br)cc1/C=N/NC(=O)CN1CCN(Cc2ccccc2)CC1	-17	6	-6	/	5	41*
CN1CCc2c(sc3nc(NN)n(-c4ccc(Cl)cc4)c(=O)c23)C1	/	43	/	/	/	/
Cc1cccc(/N=C/c2sc3ccccc3c2O)n1	1	37	-3	/	8	-1
CCCCC(=O)C1=C(N2CCCC2)CC(C)(C)CC1=O	0	-2	2	99	8	-6
O=C(Nc1nnc(-c2cccs2)s1)c1cccc(F)c1	3	56*	-9	106	5	3
CCCCNc1c(N)n(CCCC)c(=O)[nH]c1=O	12	2	-7	102	10	-16
CCC(O)c1cc2c(cc1NC(=O)c1ccc(C)cc1)OCCO2 (stereo unspecified)	6	63*	2	122	5	-6
Cc1ccc(N=Nc2c(O)n(CN3CCOCC3)c3ccccc23)cc1	1	41	-1	137*	11	-15
SMILES	FXIa inh	AHR activator	Thrombin inh	STAT3 activator	FXIIa inh 1536	hK5 inh
O/N=C/c1ccc2cccc(OCc3ccccc3)c2n1	/	47	/	/	/	/
Cc1ccc(Cn2c(=N)c(C(=O)NCc3ccco3)cc3c(=O)n4ccccc4nc32)cc1	13	0	20	106	19	41*
COc1cccc2sc(Nc3nc(-c4cc5ccccc5oc4=O)cs3)nc12	4	5	-9	94	5	-8
CCc1ccc(NC(=O)CSc2nc3nc(C)cc(C)n3n2)cc1	/	28	/	/	/	/
CN(C)CCN(C(=O)/C=C/c1cccs1)c1nc2ccc(F)cc2s1	-2	49*	-12	100	12	-7
CCOCCCNS(=O)(=O)c1ccc(NC(=O)c2ccc(OC)c([N+](=O)[O-])c2)cc1	42*	-1	12	96	19	37
O=C(Nc1cnccn1)Nc1cccc(Cl)c1Cl	-2	49*	-16	86	3	4
C(=N\c1nc2ccccc2n1CCN1CCCCC1)/c1ccc2c(c1)OCO2	-3	2	-6	103	5	16
